Ins promoter up: insulin promoter activators in MIN6 cells, imaging, high-content screening, mouse beta cells | MIN6 insulin promoter-GFP reporter; hits give high values | AID 1625, 2009 | z-score at 5 µM | 0.3% of 190,000 active;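 active = z-score above 3 at 5 µM with at least 500 cells counted in the well; inconclusive = wells under 500 cells, flagged as cytotoxic or low count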
WT yeast gro inh: growth inhibition of WT strain, primary screen, mitochondrial fusion inhibitor project, WT and mutant strains, chemical genetic; mitochondrial fusion phenotypic screen; inhibition, % at 10 µM; 2.1% of 190,000 active; AID 1362, 2008; in the data active = inhibition above about 58%; tested in S. cerevisiae
SKKanGAS inh: S. pyogenes SKKanGAS growth inhibitors in kanamycin, primary screen, streptokinase expression inhibitor project, SKKanGAS strain, BacTiter-Glo luminescence; 6 h; inhibition, % at 7.5 µM; 1.3% of 300,000 active;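 active = mean replicate score, as percent of positive control median, at least 50; inconclusive = mean below 50 but one replicate at or above 50; inactive = mean and every replicate below 50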;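 also: strain carries kanamycin resistance gene driven by streptokinase promoter and grows in 40 µg/ml kanamycin; loss of luminescence reflects streptokinase promoter inhibition or plain growth inhibition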
Autophagy HCS: autophagy modulators in MEF cells, primary screen, imaging, high-content, MEF GFP-LC3; calls only at 10 µM (by protocol); 0.98% of 190,000 active; MEF GFP-LC3 puncta imaging; test concentration mostly 10 µM;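 active = percentage of spot-positive cells more than 3 SD above its plate mean, without a fluorescence outlier flag or 80% toxicity; inconclusive = no clear call, values can overlap the other calls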
KCC2 mod: KCC2 cotransporter modulators, thallium flux, primary screen, cell-based, HEK293 KCC2, FluoZin-2 fluorescence, MLSMR; Solute carrier family 12 member 5 (Homo sapiens), Q9H2X9; KCC2 cells, thallium flux FluoZin-2 fluorescence; B-score of Tl+ flux slope (higher = more flux/activation; lower = inhibition) at 10 µM; 2.2% of 190,000 active;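 active = thallium flux slope and its plate-corrected score both differing from the plate sample mean at a set confidence after two filtering rounds, in either direction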;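 also: slope of fluorescence scaled to starting intensity during 10 to 20 s after thallium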
Target sequence (Q9H2X9 whole entry, looked up): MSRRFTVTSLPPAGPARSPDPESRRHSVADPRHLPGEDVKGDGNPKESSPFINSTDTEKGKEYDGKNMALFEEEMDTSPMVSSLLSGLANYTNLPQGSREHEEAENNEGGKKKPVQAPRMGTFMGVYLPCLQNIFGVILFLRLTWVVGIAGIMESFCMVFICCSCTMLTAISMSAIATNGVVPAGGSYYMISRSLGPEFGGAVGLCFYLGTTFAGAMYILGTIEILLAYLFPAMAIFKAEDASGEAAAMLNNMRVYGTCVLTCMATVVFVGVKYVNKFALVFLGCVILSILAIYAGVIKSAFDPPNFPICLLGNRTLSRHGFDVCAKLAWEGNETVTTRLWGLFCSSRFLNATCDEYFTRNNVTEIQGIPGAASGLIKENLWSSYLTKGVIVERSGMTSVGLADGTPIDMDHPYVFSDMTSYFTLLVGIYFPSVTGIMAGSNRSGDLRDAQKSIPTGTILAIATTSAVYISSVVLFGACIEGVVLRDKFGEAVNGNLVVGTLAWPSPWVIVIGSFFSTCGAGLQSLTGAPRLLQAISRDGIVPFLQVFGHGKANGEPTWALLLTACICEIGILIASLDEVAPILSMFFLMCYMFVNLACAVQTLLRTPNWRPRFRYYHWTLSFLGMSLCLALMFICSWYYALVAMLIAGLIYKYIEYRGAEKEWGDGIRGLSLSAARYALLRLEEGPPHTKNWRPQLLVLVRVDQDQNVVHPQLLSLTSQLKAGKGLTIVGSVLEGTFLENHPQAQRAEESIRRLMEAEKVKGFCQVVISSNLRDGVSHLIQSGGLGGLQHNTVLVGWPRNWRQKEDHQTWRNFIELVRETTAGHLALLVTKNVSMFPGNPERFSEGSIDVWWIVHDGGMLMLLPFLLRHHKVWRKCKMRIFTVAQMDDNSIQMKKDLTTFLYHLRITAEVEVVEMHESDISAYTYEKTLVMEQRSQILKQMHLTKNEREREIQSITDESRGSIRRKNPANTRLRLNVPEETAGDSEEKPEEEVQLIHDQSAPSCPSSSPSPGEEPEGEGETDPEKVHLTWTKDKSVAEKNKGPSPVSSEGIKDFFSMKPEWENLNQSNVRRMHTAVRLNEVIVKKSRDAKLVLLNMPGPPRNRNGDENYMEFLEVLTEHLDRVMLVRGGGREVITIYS
Rad51 HR inh: human RAD51 strand exchange inhibitors, primary screen, biochemical, fluorescence | DNA repair protein RAD51 homolog 1 (Homo sapiens), Q06609 | hRad51 DNA strand exchange, fluorescence dequenching | inhibition, % at 10 µM | 0.085% of 200,000 active | AID 1385, 2008;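 active = inhibition above 40% at the single screening dose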
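Read-out basis: percent inhibition relative to plate controls and blanks / Assay system: human Rad51 nucleoprotein filaments preassembled on unlabelled ssDNA / Timing: filaments 15 min 37 °C, then compound 30 min / Control set: per-plate controls and blanks / Technique: fluorescence dequenching at 485/520 nm / Compound: 10 µM final, single point / Also added: Fluorescein- and BHQ1-tagged 47-mer duplex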
KCC2 sec1: KCC2 modulators in sodium-free buffer, confirmation, cell-based, HEK293 KCC2, thallium flux, secondary assay. shares compounds with KCC2 mod. FluoZin2 fluorescence; hits give high values. normalised thallium flux (F/F0 slope) at 10 µM. 15% of 3,700 active;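 active = thallium flux slope above the same plate's solvent-only control mean plus 3 SD; inconclusive = the two replicate wells disagree; inactive = no significant difference from solvent-only control wells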
KCC2 bumet counter: thallium flux persisting under bumetanide in KCC2 cells, confirmation, counter-screen for KCC2 modulator project, cell-based, HEK293 KCC2, FluoZin2, secondary assay 3 | shares compounds with KCC2 mod | HEK293-KCC2 + bumetanide/ouabain; hits give high values | normalized thallium flux at 10 µM | 49% of 3,700 active;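 active = thallium entry rate above the same plate's blocked-transporter control wells by more than 3 SD; inconclusive = the two repeat wells disagree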;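 also: raw slope of fluorescence over initial fluorescence between 10 and 20 s after thallium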
KCC2 secondary2: KCC2 modulators without ouabain present, confirmation, cell-based, HEK293 KCC2, thallium flux, FluoZin2, secondary assay 2; normalized thallium flux at 10 µM; thallium flux FluoZin2 fluorescence; actives lie on both sides; F/F0 rise rate, 10–20 s post-thallium; 23% of 3,700 active; shares compounds with KCC2 mod;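 active = thallium flux slope more than 3 SD above or below the plate's solvent-only control mean, mostly below; inconclusive = the two repeat wells disagreed; inactive = no significant shift from solvent-only controls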
HEK counter1: thallium flux modulation in parental HEK cells, confirmation, counter-screen for KCC2 modulator project, cell-based, counterscreen 1; shares compounds with KCC2 mod; HEK293 parental cells, thallium flux FluoZin2, ouabain; baseline-ratio fluorescence slope, 10–20 s after thallium; thallium flux rate (normalised fluorescence) at 10 µM; 46% of 3,700 active; AID 1716, 2009;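 active = thallium flux rate significantly above the same plate's solvent-only control wells, beyond their mean plus 3 SD; inconclusive = the two replicate wells gave conflicting results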
KCC2 ouabain: KCC2 inhibitors and activators, ouabain retest, confirmation, HEK-KCC2 cells | shares compounds with KCC2 mod | HEK293-KCC2, thallium flux FluoZin2 fluorescence; bidirectional: low = inhibitor, high = activator | raw Tl+ flux slope (below DMSO = inhibition, above = activation) at 10 µM | 48% of 3,700 active | AID 1717, 2009;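 active = thallium flux slope beyond 3 SD from same-plate DMSO control mean in most replicates, usually higher, sometimes lower; inconclusive = repeat tests gave conflicting results; inactive = no significant difference from controls in most replicates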;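 also: slope of initial-normalized fluorescence between seconds 10 and 20 after thallium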
HEK293 Tl flux2: native HEK Tl+ uptake effects, second counter-screen – HEK cells, counterscreen 2, counter-screen for KCC2 modulator project, confirmation; thallium flux slope at 10 µM; shares compounds with KCC2 mod; HEK293 parental, thallium flux FluoZin-2 fluorescence slope; 33% of 3,700 active; AID 1718, 2009;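 active = thallium flux slope above the same plate's solvent-control mean plus 3 SD in both duplicate wells; inconclusive = duplicate wells that disagreed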;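 also: run without ouabain in cells lacking the KCC2 cotransporter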
Numbers stand for hits; - = inactive; ? = inconclusive; . = no result shown. A selection: hits, their analogues and other compounds. The true share with any hit is near 4.2%.

SMILES	Ins promoter up	WT yeast gro inh	SKKanGAS inh	Autophagy HCS	KCC2 mod	Rad51 HR inh	KCC2 sec1	KCC2 bumet counter	KCC2 secondary2	HEK counter1	KCC2 ouabain	HEK293 Tl flux2
O=C(Cn1nc(-c2ccccc2F)ccc1=O)NCc1ccc2c(c1)OCO2	-	-	-	-	-3.9	-	?	-	?	-	-	-
CCC(=O)Nc1nc(-c2ccccc2)ns1	.	-	-	-	2.5	-	-	-	-	-	-	-
CCc1cc(C(=O)O)c(NC(=O)C(c2ccccc2)c2ccccc2)s1	-	-	-	-	-4.3	-	-	0.0055	-	-	-	-
Cc1occc1C(=O)N/N=C/c1ccc(Br)s1	-	-	-	-	78	.	?	0.03	-	0.036	0.052	0.022
C/C(=N\NC(=S)NCc1ccccc1)c1cccs1	-	-	-	-	15.7	-	-	0.0412	0.0485	0.0396	0.0424	0.0401
Cc1cc(C)n(C(=O)/C(C#N)=N/Nc2cc(Cl)cc(Cl)c2)n1	-	85	90	-	-7.7	-	?	?	-	-	0.014	-
CSc1ncc(Cl)c(C(=O)C(C#N)c2nc3c(C)cc(C)cc3c(=O)[nH]2)n1 (centres undefined)	-	-	-	-	5.05	-	-	0.0192	-	0.0163	?	0.0152
N#C/C(=N\Nc1ccccc1Cl)C(=O)c1ccccc1	-	-	-	-	-4.36	.	-	-	-	?	0.0155	-
O=C(Cn1nnc(-c2ccccc2)n1)OCc1csc(-c2ccccc2)n1	-	-	-	-	-	-	.	.	.	.	.	.
O=C1NC[C@@H](Cc2cccc3ccccc23)N(CCc2cc(C(F)(F)F)cc(C(F)(F)F)c2)C1=O	-	.	-	.	-3.9	-	-	-	0.025	-	-	-
CN1CCN(S(=O)(=O)c2cccc(C(=O)Nc3nc(-c4ccccc4)cs3)c2)CC1	-	-	.	-	-3	.	-	-	-	?	-	-
CC(C)Cn1c(N)c(C(=O)CSc2ccccc2)c(=O)n(C)c1=O	-	-	-	-	-	-	.	.	.	.	.	.
CCOC(=O)CC/C(=N\NC(N)=O)c1ccc(OC)c(Cl)c1	.	.	-	.	.	.	.	.	.	.	.	.
CCN(CCCNC(=O)CN(C)S(=O)(=O)c1cccc2nsnc12)c1ccccc1	-	-	-	-	.	.	-	-	?	-	-	-
COc1ccc(CN2CCC(=O)N([C@H](CO)c3ccccc3)CC2)cc1	.	.	-	.	.	.	.	.	.	.	.	.
Cc1cc(NC(=O)Cn2ccsc2=N)c([N+](=O)[O-])cc1C	-	-	-	-	-	-	.	.	.	.	.	.
CC(/C=C1\SC(=S)N(NC(=O)c2ccc(C)cc2)C1=O)=C\c1ccccc1	-	-	-	-	.	-	.	.	.	.	.	.
Cc1ccc(OCC(=O)Nc2ccc([N+](=O)[O-])cc2)cc1	-	-	-	-	-	.	.	.	.	.	.	.
CC(C)Cn1c(-c2ccc(Br)o2)n[nH]c1=S	-	-	-	-	12	-	0.018	0.04	-	0.019	0.032	0.012
CCN1C(=O)N[C@@H](CCc2ccccc2)[C@@H](C(=O)OC)[C@H]1C	-	.	-	.	-	-	.	.	.	.	.	.
COCCn1c(C)cc(/C=C2/NC(=O)N(c3ccc(Cl)cc3)C2=O)c1C	-	-	-	-	-	-	.	.	.	.	.	.
CCOc1ccccc1C(=O)N1CCN=C1SC	?	-	-	-	-	-	.	.	.	.	.	.
O=c1[nH]c(CSc2ncnc3sc(-c4ccccc4)cc23)nc2ccccc12	-	.	-	.	27	-	-	0.024	-	0.021	0.032	0.014
CCOC(=O)c1cc(-c2cccc(C(F)(F)F)c2)nc2nc(SC)[nH]c(=O)c12	.	-	-	-	-	-	.	.	.	.	.	.
CCOc1ccc(CN(CC)C(=O)c2ccc3c(c2)[nH]c(=O)c(=O)n3CC)cc1OC	.	.	-	.	.	.	.	.	.	.	.	.
SMILES	Ins promoter up	WT yeast gro inh	SKKanGAS inh	Autophagy HCS	KCC2 mod	Rad51 HR inh	KCC2 sec1	KCC2 bumet counter	KCC2 secondary2	HEK counter1	KCC2 ouabain	HEK293 Tl flux2
O=S(=O)(c1cccc2cccnc12)N1CCN(Cc2ccccc2)CC1	-	-	-	-	-3.1	-	-	-	0.025	-	0.017	-
Cc1ccc2cccc(OCC(=O)Nc3ccc4c(c3)OCO4)c2n1	-	-	-	-	-5.9	-	?	-	-	-	0.014	-
O=C(CSc1ccc(-c2ccccc2)nn1)N1CCCc2ccccc21	-	-	-	-	-4.66	-	-	-	0.0207	-	?	-
C=C1c2ccccc2NC(=S)N1Cc1ccc2c(c1)OCO2	-	-	-	-	9.9	-	-	0.02	-	0.021	0.034	0.017
O=C(N/N=C/c1c(Cl)cccc1Cl)c1cccc(F)c1	-	-	-	-	-	-	.	.	.	.	.	.
O=C(NCc1ccccn1)C(=O)Nc1nc(-c2ccccc2)cs1	-	.	-	.	-	.	.	.	.	.	.	.
COc1ccc(NC(=O)C(=O)N/N=C/c2cccnc2)c(OC)c1	-	-	-	-	7.75	-	-	?	-	-	-	-

Source: PubChem BioAssay
